Test results published in ChEMBL document CHEMBL1155982 (Bioorg Med Chem Lett, 2009).

Assays:
[1] = Intrinsic cytotoxicity against human MES-SA/Dx5 cells; assay type: functional
In short: (§1)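 MES-SA/DX5 (P-gp-overexpressing human sarcoma) cells seeded at 1.2 × 10⁴ cells/well and incubated 24 h at 37 °C. They were then exposed for 60 h to varying concentrations of test compound, with or without 100 nM Taxol. Survival was read by Cell Counting Kit-8, and GI₅₀/EC₅₀ were taken from the concentration series.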

Cytochrome P450 3A4 = Cytochrome P450 3A4 (Homo sapiens, UniProt P08684); assay: Inhibition of human CYP3A4; assay type: ADME
[2] = Cytotoxicity against human MES-SA/Dx5 cells; assay type: functional, cell-based; in short: as §1

Sequence of Cytochrome P450 3A4 (P08684 whole entry): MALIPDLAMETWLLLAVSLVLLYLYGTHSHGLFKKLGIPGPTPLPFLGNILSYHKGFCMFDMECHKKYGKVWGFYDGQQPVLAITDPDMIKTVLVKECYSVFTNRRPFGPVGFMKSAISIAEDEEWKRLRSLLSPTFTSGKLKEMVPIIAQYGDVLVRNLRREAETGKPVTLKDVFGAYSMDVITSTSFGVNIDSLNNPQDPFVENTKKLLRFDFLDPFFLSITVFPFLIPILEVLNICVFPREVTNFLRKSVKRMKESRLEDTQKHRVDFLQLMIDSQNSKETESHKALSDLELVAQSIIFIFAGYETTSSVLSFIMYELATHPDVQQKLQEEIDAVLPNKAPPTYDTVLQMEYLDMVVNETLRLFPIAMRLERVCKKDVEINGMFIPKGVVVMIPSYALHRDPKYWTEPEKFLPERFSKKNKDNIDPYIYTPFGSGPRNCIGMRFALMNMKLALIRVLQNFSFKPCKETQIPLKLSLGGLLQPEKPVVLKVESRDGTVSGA

Row | IC50 (Cytochrome P450 3A4) | Structure (SMILES) | GI50 [1] | IC50 [2]
1 | – | COC(=O)c1ccc(NC(=O)COc2ccc(C34CC5CC(CC(C(=O)N6CCc7cc(OC)c(OC)cc7C6)(C5)C3)C4)cc2)cc1 | 14.3 µM | –
2 | – | COc1cc2c(cc1OC)CN(C(=O)C13CC4CC(C1)CC(c1ccc(OCC(=O)Nc5cccc(C(N)=O)c5)cc1)(C4)C3)CC2 | 16.3 µM | –
3 | 3.79 µM | COC(=O)c1ccccc1NC(=O)COc1ccc(C23CC4CC(CC(C(=O)N5CCc6cc(OC)c(OC)cc6C5)(C4)C2)C3)cc1 | > 20 µM | –
4 | 0.82 µM | COC(=O)c1cccc(NC(=O)COc2ccc(C34CC5CC(CC(C(=O)N6CCN(Cc7cccc(OC)c7)CC6)(C5)C3)C4)cc2)c1 | 13.2 µM | –
5 | – | COC(=O)c1cccc(NC(=O)COc2ccc(C34CC5CC(CC(C(=O)NCCN(C)C)(C5)C3)C4)cc2)c1 | > 20 µM | –
6 | – | COc1ccc(CCN(C)CCCC(C#N)(c2ccc(OC)c(OC)c2)C(C)C)cc1OC (stereo not given) | > 20 µM | –
7 | – | COc1cc2c(cc1OC)CN(C(=O)C13CC4CC(C1)CC(c1ccc(OCC(=O)Nc5cccc(C(F)(F)F)c5)cc1)(C4)C3)CC2 | 12.1 µM | –
8 | – | COC(=O)c1cccc(NC(=O)COc2ccc(C34CC5CC(CC(C(=O)N6CCN(Cc7ccc(F)cc7)CC6)(C5)C3)C4)cc2)c1 | > 20 µM | –
9 | – | COC(=O)c1cccc(NC(=O)COc2ccc(C34CC5CC(CC(C(=O)Nc6ccc(C(C)(C)C)cc6)(C5)C3)C4)cc2)c1 | > 20 µM | –
10 | – | COC(=O)c1cccc(NC(=O)COc2ccc(C34CC5CC(CC(C(N)=O)(C5)C3)C4)cc2)c1 | 14.3 µM | –
11 | 2.03 µM | COC(=O)c1cccc(NC(=O)COc2ccc(C34CC5CC(CC(C(=O)N6CCN(Cc7ccc(C(F)(F)F)cc7)CC6)(C5)C3)C4)cc2)c1 | > 20 µM | –
12 | – | CC(=O)O[C@H]1C(=O)[C@@]2(C)[C@H]([C@H](OC(=O)c3ccccc3)[C@]3(O)C[C@H](OC(=O)[C@H](O)[C@@H](NC(=O)c4ccccc4)c4ccccc4)C(C)=C1C3(C)C)[C@]1(OC(C)=O)CO[C@@H]1C[C@@H]2O [PACLITAXEL] | 7.54 µM | 7.54 µM
13 | > 5 µM | COc1cc2c(cc1OC)CN(C(=O)C13CC4CC(C1)CC(c1ccc(OCC(=O)Nc5cccc(C#N)c5)cc1)(C4)C3)CC2 | > 20 µM | –
14 | – | COC(=O)c1cccc(NC(=O)COc2ccc(C34CC5CC(CC(C(=O)OCc6ccccc6)(C5)C3)C4)cc2)c1 | > 20 µM | –
15 | – | COC(=O)c1cccc(NC(=O)COc2ccc(C34CC5CC(CC(C(=O)N6CCc7cc(OC)c(OC)cc7C6)(C5)C3)C4)cc2)c1 | > 20 µM | –
16 | – | COc1cc2c(cc1OC)CN(C(=O)C13CC4CC(C1)CC(c1ccc(OCC(=O)Nc5cccc6cccnc56)cc1)(C4)C3)CC2 | > 20 µM | –
17 | – | COC(=O)c1cccc(NC(=O)COc2ccc(C34CC5CC(CC(C(=O)NCc6ccc(OC)c(OC)c6)(C5)C3)C4)cc2)c1 | > 20 µM | –
18 | – | COc1cc2c(cc1OC)CN(C(=O)C13CC4CC(C1)CC(c1ccc(OCC(=O)Nc5cccc(C(=O)NCc6ccco6)c5)cc1)(C4)C3)CC2 | > 20 µM | –
19 | 0.89 µM | COC(=O)c1cccc(NC(=O)COc2ccc(C34CC5CC(CC(C(=O)N6CCN(Cc7ccc(OC)cc7)CC6)(C5)C3)C4)cc2)c1 | 14 µM | –
